Shown are actives, neighbours in structure and some others; about 1.8% of the full set was active somewhere.
SIAE inh – human SIAE inhibition, primary screen; Q9HAT2; SIAE FP-Rh probe binding, fluorescence polarization; 0.69% of 370,000 active; inhibition, % at 9.66 µM;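 active = inhibition above a cutoff: mean of compounds within the control limits plus 3 SD of those, cut at about 17% in these data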
ABHD4 inh – inhibitors of mouse ABHD4; Q8VD66; purified mABHD4, FP-Rh probe fluorescence polarization; inhibition, % at 8.92 µM; 0.54% of 370,000 active; AID 720543;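 active = inhibition exceeding the mean over every tested compound plus 3 SD, cut at about 30% in these data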
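Assay system: wild-type mouse ABHD4 protein; compound: single nominal dose of 8.92 µM, 0.89% DMSO final; schedule: 45 min + 60 min at 25 °C; measured by: FP readout, ex 525 nm / em 598 nm; evaluation: % inhibition of FP-Rh probe binding versus controls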
TCR CD3 inh – inhibitors of human TCR-CD3 interaction | inhibition, % at 9.4 µM | AID 651800 | 0.37% of 360,000 active | TAMRA-labeled TCR probe fluorescence, biochemical; in the data active = inhibition above about 19%;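 note: recombinant mutant TCR 2C K166C tagged with TAMRA read by polarization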
ARNT TACC3 PPI – disrupts binding between human ARNT and TACC3 | 0.66% of 390,000 active | Q9Y6A5 | inhibition, % at 9.99 µM | AlphaScreen His-ARNT PAS-B/GST-TACC3 binding, luminescence; TACC3 fragment carries E629A point mutation;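 active = mean inhibition of replicates at least 50% and at least half of replicates each reaching 50%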
HTRA1 inhibitor – inhibitors of human serine peptidase HTRA1; recombinant HTRA1, FP-rhodamine activity-based probe, fluorescence polarization; Q92743; inhibition, % at 5.96 µM; 0.5% of 340,000 active; AID 504803; in the data active = inhibition above about 36%
Target sequence (Q92743 whole entry, looked up): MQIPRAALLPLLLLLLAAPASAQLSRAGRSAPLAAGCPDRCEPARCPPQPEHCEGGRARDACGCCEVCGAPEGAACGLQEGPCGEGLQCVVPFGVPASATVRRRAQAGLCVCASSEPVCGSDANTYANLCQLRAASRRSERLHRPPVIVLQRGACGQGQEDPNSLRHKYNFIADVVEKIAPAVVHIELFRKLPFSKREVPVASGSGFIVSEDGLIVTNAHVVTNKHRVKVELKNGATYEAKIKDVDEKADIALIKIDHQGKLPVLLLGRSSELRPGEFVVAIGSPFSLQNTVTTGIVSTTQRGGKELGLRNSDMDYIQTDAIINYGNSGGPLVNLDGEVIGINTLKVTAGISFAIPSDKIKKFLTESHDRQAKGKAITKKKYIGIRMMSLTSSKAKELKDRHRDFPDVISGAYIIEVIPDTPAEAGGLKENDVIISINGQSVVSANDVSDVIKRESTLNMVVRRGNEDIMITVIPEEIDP
AlphaScreen ctr – counter-screen for ARNT/TACC3 inhibitors: AlphaScreen artifacts; AC50, µM (series often up to 68 µM); 50% of 1,200 active; AID 651705; His-ARNT PASB-GST AlphaScreen artifact counter-screen, luminescence; shares compounds with ARNT TACC3 PPI;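 active = every separate test run was called active for a drop in luminescence, with AC50 within twice the top valid dose, actives reach about 71 µM in these data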
A number is an active result; - = inactive; . = no result shown; + = active, no number; ! = not active in a repeat.

SMILES | SIAE inh | ABHD4 inh | TCR CD3 inh | ARNT TACC3 PPI | HTRA1 inhibitor | AlphaScreen ctr
CCC(=O)N1[C@@H]2c3ccc(-c4ccccc4)c(=O)n3C[C@H]1[C@H](CO)[C@H]2C(=O)N1CCc2ccccc2C1 | . | . | . | - | . | .
c1ccc(C2=Nn3c(nnc3-c3ccccn3)SC2)cc1 | - | - | - | 60.9 | - | -
O=C(CN1CCCCCCC1)N/N=C/c1ccc(F)c(F)c1 | - | - | - | 54.5 | - | -
S=C(c1ccc(-c2cccc(Cl)c2)o1)N1CCCCC1 | - | - | - | - | - | .
O=C(Nc1ccc2c(c1)[C@@H]1C[C@H](CC(=O)N3CCc4ccccc4C3)O[C@@H](CO)[C@@H]1O2)c1ccc2c(c1)OCO2 | . | . | . | 51.2 | . | 49.5µM
C/C(=N\NC(N)=O)c1cc(Cl)cc(Cl)c1O | - | - | - | . | . | .
COc1ccc(OC)c(NC(=O)COC(=O)Cn2nnc(-c3ccccc3)n2)c1 | - | - | - | + | - | -
O=C(CSc1ccc(-c2ccccn2)nn1)c1ccc(F)cc1 | - | - | - | - | - | .
c1ccc(-c2csc(Nc3nc(-c4ccccn4)nnc3-c3ccccc3)n2)cc1 | . | . | . | . | . | 2.2µM
Nc1ccc(Cc2nc3c(ccc4ccccc43)[nH]2)cc1 | - | - | - | - | - | .
CS(=O)(=O)c1ccccc1-c1nnc(NC(=O)c2ccc3ncsc3c2)o1 | - | - | - | 50.2 | - | -
O=S(=O)(N[C@@H]1CC[C@H](CCn2cc(-c3ccccn3)nn2)O[C@H]1CO)c1cccc(F)c1 | . | . | . | 83.7 | . | 44.5µM
C[C@H](CO)N1C[C@H](C)[C@H](CN(C)C(=O)NC2CCCCC2)Oc2c(NC(=O)c3ccncc3)cccc2C1=O | . | . | . | - | . | .
C#CCOCCOCCOCCNc1nc(N2CCN(C(=O)C([C@@H](C)O)n3cc([C@@H](N)CCCCN)nn3)CC2)nc(N2CCN(C(=O)C([C@@H](C)O)n3cc([C@@H](N)CCCCN)nn3)CC2)n1 (stereo partly specified) | - | - | - | 60 | - | -
CCOC(=O)C1CCN(C(=O)COC(=O)c2ccc([N+](=O)[O-])o2)CC1 | - | - | - | 33 | - | -
CC(=O)Nc1ccc(NC(=O)c2ccc(N(C)S(=O)(=O)c3ccc(C)cc3)cc2)cc1 | - | - | - | - | - | .
O=C(c1ccccn1)N1CC[C@@H]2[C@H](CO)Nc3ccc(Br)cc3[C@@H]21 | . | . | . | 77.2 | . | 44.9µM
C[C@@H]1CCCCO[C@@H](CN(C)Cc2ccccc2)[C@@H](C)CN([C@@H](C)CO)C(=O)c2cc(NC(=O)C3CCCCC3)ccc2O1 | . | . | . | - | . | .
CO[C@@H]1CN(C)C(=O)c2ccc(NC(=O)c3ccccn3)cc2OC[C@@H](C)N(Cc2ccccn2)C[C@H]1C | . | . | . | 95 | . | 20µM
COc1cc(/C=N/NC(=O)CCN2CCN(c3ccccc3)CC2)cc(OC)c1OC | - | - | - | 37.9 | - | 56.3µM
c1ccc(-c2ccc(C3=Nn4c(nnc4-c4ccccn4)SC3)cc2)cc1 | - | - | . | . | . | .
Cn1ncc(Cl)c1C(=O)N/N=C/c1cc2c(cc1[N+](=O)[O-])OCO2 | - | - | - | - | - | .
O=C(NN=C(c1ccccc1)c1ccccn1)c1ccccc1 | - | - | - | 56.6 | - | -
c1cn(CCCNC2CCCCCCC2)cn1 | - | - | - | - | - | .
O=C(C[C@H]1C=C[C@@H](NC(=O)c2ccc(F)cc2)[C@@H](CO)O1)NCc1ccncn1 | . | . | . | - | . | .
SMILES | SIAE inh | ABHD4 inh | TCR CD3 inh | ARNT TACC3 PPI | HTRA1 inhibitor | AlphaScreen ctr
Cc1ccc2[nH]c(O)c(N=NC(=O)c3ccc(NS(=O)(=O)c4cccs4)cc3)c2c1 | - | - | - | - | - | .
C[C@H](CO)N1C[C@H](C)[C@H](CN(C)C(=O)CCC(F)(F)F)OCCCC[C@H](C)Oc2ccc(NC(=O)Nc3ccccc3)cc2C1=O | . | . | . | - | . | .
C[C@@H]1CN([C@H](C)CO)S(=O)(=O)c2ccc(C3=CCCC3)cc2O[C@H]1CN(C)Cc1ccccn1 | . | . | . | 17 | . | 51µM
COC(=O)C1=C(N)Oc2cc(C)n(CC3CCCO3)c(=O)c2C1c1ccccc1OC (stereo unspecified) | - | - | - | - | - | .
O=C(Nc1nnc(C2CC2)o1)c1ccc(S(=O)(=O)N2CCCCC2)cc1 | - | - | - | 51 | - | -
COCC(=O)N1C[C@H](C)[C@@H](OC)CN(C)C(=O)c2cc(NC(=O)c3cnccn3)ccc2OC[C@@H]1C | . | . | . | - | . | .
COc1ccc2nc(/N=C/c3c(C)[nH]n(-c4ccc(C)cc4)c3=O)sc2c1 | - | - | - | 55.5 | - | -
Cc1ccc2c3c(cccc13)-c1ccccc1C2=O | - | - | - | . | - | .
CCOc1ccccc1NC(=O)CN(c1ccc(OC)cc1)S(=O)(=O)c1c(C)[nH]c(=O)[nH]c1=O | - | - | - | 55.0 | - | 29.5µM
C/C(=N\NC(=O)c1cccc2ccccc12)c1ccccn1 | - | - | - | 63.1 | - | 29.2µM
COCCNC(=O)C[C@@H]1C[C@H]2c3cc(NC(=O)C4CCOCC4)ccc3O[C@H]2[C@H](CO)O1 | . | . | . | + | . | -
C[C@@H]1CN([C@H](C)CO)S(=O)(=O)c2ccc(-c3cccc(C#N)c3)cc2O[C@@H]1CN(C)C | . | . | . | - | . | .
O=C(C[C@@H]1CC[C@H](NC(=O)Nc2cc(F)ccc2F)[C@@H](CO)O1)Nc1ccc(-c2ccccc2)cc1 | . | . | . | 53.8 | . | -
O=C(c1cnccn1)N1CC[C@@H]2[C@H]1c1cc(-c3ccccc3)ccc1N[C@@H]2CO | . | . | . | - | . | .
CCOc1cc(/C=N/Nc2ncc(C)c(=O)[nH]2)ccc1O | - | - | - | 54.4 | - | -
C=CCN1C(=O)CSC1=Nc1ccc(O)cc1 | - | - | - | - | - | .
CC(C)NC(=O)N1C[C@H]2[C@@H](c3ccccc31)[C@H](CO)N2C(=O)NC(C)C | . | . | . | - | . | .
COc1cccc(C(=O)Oc2c(CN3CCOCC3)cc(Cl)c3cccnc23)c1 | - | - | - | 77.5 | - | 57.8µM
C[C@H]1CN([C@@H](C)CO)C(=O)c2cccc(NS(=O)(=O)c3cn(C)cn3)c2O[C@@H]1CN(C)S(=O)(=O)c1ccc(Cl)cc1 | . | . | . | - | . | .
C[C@H]1CN([C@@H](C)CO)C(=O)CCCn2cc(nn2)CO[C@H]1CN(C)Cc1ccc(-c2ccccc2)cc1 | . | . | . | - | . | .
N#CC1=C(N)Oc2n[nH]c(-c3ccccn3)c2C1c1c(F)cccc1Cl (stereo unspecified) | - | - | - | 55 | - | -
O=C(CC(NCc1ccccn1)C(=O)O)Nc1ccccc1Cl (stereo unspecified) | - | - | - | 51.1 | - | 13.5µM
O=C1C(=Cc2ccco2)CCCC1=Cc1ccco1 | - | - | - | - | - | .
COc1cccc(-c2coc3c(C)c4oc(=O)c(CC(=O)O)c(C)c4cc23)c1 | - | - | - | - | - | .
C[C@@H]1CN([C@@H](C)CO)C(=O)c2cc(NS(=O)(=O)c3cccs3)ccc2O[C@@H](C)CCCCO[C@H]1CN(C)CC1CCCCC1 | . | . | . | - | . | .
COC(=O)C[C@@H]1C[C@H]2c3cc(N(C)C)ccc3O[C@H]2[C@@H](CO)O1 | . | . | . | 67 | . | -
COc1ccc(N=Nc2cc(C)c(O)c(CN3CCCCC3)c2)cc1 | - | - | - | - | - | .
O=C(C[C@@H]1C=C[C@@H](NC(=O)C2CCC2)[C@H](CO)O1)NCCCN1CCOCC1 | . | . | . | - | . | .
